The values that follow come from ChEMBL document CHEMBL4043244, “Diverse amide analogs of sulindac for cancer treatment and prevention” (Bioorg Med Chem Lett, 2017).

The nature of assay [1]: Growth inhibition of mouse CPC300 cells after 72 hrs by CellTiter-Glo reagent based assay. The format is functional, cell-based. Background: In ATP-based viability assays light output follows the ATP content of the culture.
The next assay has as its system HT-29. Briefly: Growth inhibition of human HT-29 cells after 72 hrs by CellTiter-Glo reagent based assay. The format is functional. Conditions: HT-29, 72 h; call rule not given here. In a few lines:
(§1)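 Cancer cell lines (PC3 prostate, HT29 colorectal carcinoma, MDA-MB-231 breast) were screened by quantitative high-throughput screening in whole cells, and CC50 values were derived.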

Another assay relates to Raji. In words: Growth inhibition of human Raji cells after 72 hrs by CellTiter-Glo reagent based assay. The format is functional, cell-based.
In the next assay the test system is PC-3. In words: Growth inhibition of human PC3 cells after 72 hrs by CellTiter-Glo reagent based assay. The format is functional. Conditions: PC-3, 72 h. In a few lines:
as §1

A further assay relates to REH. In words: Growth inhibition of human REH cells after 72 hrs by CellTiter-Glo reagent based assay. The format is functional, cell-based.
A further assay has as its system Jurkat E6.1. Briefly: Growth inhibition of human Jurkat E6-1 cells after 72 hrs by CellTiter-Glo reagent based assay. The format is functional, cell-based.
The subject of another assay is MDA-MB-231. In words: Growth inhibition of human MDA-MB-231 cells after 72 hrs by CellTiter-Glo reagent based assay. The format is functional. Conditions: MDA-MB-231, 72 h. In a few lines:
as §1

The next assay has as its system BJ. In words: Growth inhibition of human BJ cells after 72 hrs by CellTiter-Glo reagent based assay. The format is cell-based. In a few lines: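 Normal human foreskin fibroblast (BJ) counter-screen for cytotoxicity, with drug tested at 10 μM.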
The nature of assay [2]: Growth inhibition of human NALM16 cells after 72 hrs by CellTiter-Glo reagent based assay. The format is functional, cell-based.
Another assay has as its system 697. Briefly: Growth inhibition of human 697 cells after 72 hrs by CellTiter-Glo reagent based assay. The format is functional, cell-based.
Where [3] appears, read: Homo sapiens, NALM16, 72 h, read-out: EC50.
Where [4] appears, read: Homo sapiens, REH, 72 h, read-out: EC50.
Setting [5] is: Mus musculus, CPC300, 72 h, read-out: EC50.
The mark [6] stands for this setting: Homo sapiens, Raji, 72 h, read-out: EC50.
[7] abbreviates: Homo sapiens, 697, 72 h, read-out: EC50.

Molecules are shown by their SMILES. Bounds are passed on as bounds.

A word on the EC50: it is the concentration that produces a half-maximal response. The term CC50 denotes the concentration giving 50% cytotoxicity. On to `CSc1ccc(/C=C2/C(C)=C(CC(=O)NCCN(C)C)c3cc(F)ccc32)cc1`, for which the 50% effective concentration (EC50) result was “Not Active” in assay [1] (cpc300); “Not Active” in the assay on Raji (raji); “Not Active” in the assay on REH (reh); “Not Active” with Jurkat E6.1 (jurkat e6.1); > 7.57 µM in the assay with BJ; “Not Active” in [2] (nalm16). Also, the concentration for a half-maximal effect (EC50) result with 697 (697) is recorded as “Not Active”. Further, the cytotoxic concentration (CC50) in the assay with HT-29 was 0.65 µM; in the assay on PC-3, 3.12 µM; in the assay with MDA-MB-231, 2.67 µM.

Take `CC1=C(CC(=O)N(C)CCN(C)C)c2cc(F)ccc2/C1=C\c1nc2ccccc2s1`: the EC50 result in [1] (cpc300) was “Not Active”; in the assay with Raji (raji) it was “Not Active”; with REH (reh), “Not Active”; with Jurkat E6.1 (jurkat e6.1), “Not Active”; in the assay on BJ it was > 7.57 µM; in [2] (setting [3]), 0.3 µM. For the same compound, the concentration giving a half-maximal response (EC50) entry in the assay with 697 (697) was “Not Active”. For the same compound, the cytotoxic concentration (CC50) in the assay on HT-29 was determined as 2.02 µM; in the assay on PC-3, 5.88 µM; in the assay with MDA-MB-231 it was 3.8 µM.

For the compound `COc1cc(/C=C2/C(C)=C(CC(=O)N3CCN(c4ccncc4)CC3)c3cc(F)ccc32)cc(OC)c1OC`, the EC50 result in assay [1] (cpc300) is “Not Active”; in the assay on Raji (raji) it was “Not Active”; in the assay with REH (setting [4]), 27 µM; in the assay on Jurkat E6.1 (jurkat e6.1), “Not Active”; in the assay with BJ it was > 7.57 µM; in assay [2] (nalm16) it was “Not Active”. For the same compound, in the assay on 697 (697), the EC50 entry is reported as “Not Active”. The figures for the CC50 in the assay with HT-29, with PC-3 and with MDA-MB-231 were 2.79 µM, 5.45 µM and 6.5 µM, respectively.

As to `CSc1ccc(/C=C2/C(C)=C(CC(=O)N3CCN(CCN(C)C)CC3)c3cc(F)ccc32)cc1`, the EC50 was 27 µM in [1] (setting [5]); “Not Active” in the assay on Raji (raji); “Not Active” in the assay on REH (reh); “Not Active” with Jurkat E6.1 (jurkat e6.1); > 7.57 µM in the assay with BJ; 1.9 µM in assay [2] (setting [3]). Further, the EC50 entry in the assay on 697 (697) is recorded as “Not Active”. The CC50 worked out at 2.17 µM with HT-29, 6.23 µM in the assay on PC-3 and 4.05 µM in the assay with MDA-MB-231.

For `CSc1ccc(/C=C2/C(C)=C(CC(=O)N(C)CCN(C)C)c3cc(F)ccc32)cc1`, the concentration giving a half-maximal response (EC50) entry in assay [1] (cpc300) is “Not Active”; in the assay with Raji (setting [6]) it was 0.83 µM; in the assay on REH (reh), “Not Active”; with Jurkat E6.1 (jurkat e6.1), “Not Active”; in the assay with BJ it was > 7.57 µM; in [2] (setting [3]), 0.071 µM. Further, in the assay on 697 (697), the EC50 result was “Not Active”. The CC50 in the assay on HT-29 amounted to 1.83 µM; in the assay with PC-3, 5.63 µM; in the assay with MDA-MB-231 it was 3.98 µM.

For `CSc1ccc(/C=C2/C(C)=C(CC(=O)N3CCC[C@H]3CN3CCCC3)c3cc(F)ccc32)cc1`, the EC50 result in [1] (cpc300) is “Not Active”; in the assay on Raji (setting [6]) it was 76 µM; in the assay with REH (reh), “Not Active”; in the assay on Jurkat E6.1 (jurkat e6.1), “Not Active”; in the assay with BJ it was > 7.57 µM; with 697 (697) it was “Not Active”. In addition, the 50% cytotoxic concentration (CC50) in the assay with HT-29 came to 1.55 µM; with PC-3 it was 5.1 µM; with MDA-MB-231, 4.16 µM.

On to `CC1=C(CC(=O)NCc2ccccc2)c2cc(F)ccc2/C1=C\c1ccc([S+](C)[O-])cc1` (stereo not given), for which the EC50 was 120 µM in assay [1] (setting [5]); 2.6 µM with Raji (setting [6]); 3.3 µM in the assay on REH (setting [4]); 1.3 µM in the assay on Jurkat E6.1 (Homo sapiens, Jurkat E6.1, 72 h, read-out: EC50); > 7.57 µM with BJ; 1.3 µM in [2] (setting [3]). In addition, the concentration for a half-maximal effect (EC50) in the assay with 697 (setting [7]) was 4.1 µM. Moreover, the results for the CC50 in the assay on HT-29, with PC-3 and with MDA-MB-231 were 0.5 µM, 2.64 µM and 0.78 µM, respectively.

In the case of `CC1=C(CC(=O)N2CCN(c3ccncc3)CC2)c2cc(F)ccc2/C1=C\c1nc2ccccc2s1`, the EC50 in [1] (setting [5]) is 72 µM; with Raji (raji), “Not Active”; in the assay on REH (reh), “Not Active”; with Jurkat E6.1 (jurkat e6.1), “Not Active”; with BJ, > 7.57 µM; in assay [2] (nalm16), “Not Active”. Further, the EC50 result in the assay on 697 (697) is reported as “Not Active”. Besides, the CC50 came to 5.25 µM in the assay on HT-29, 12.3 µM in the assay with PC-3 and 7.71 µM in the assay on MDA-MB-231.

Take `CSc1ccc(/C=C2/C(C)=C(CC(=O)N3CCN(c4ccncc4)CC3)c3cc(F)ccc32)cc1`: the half-maximal effective concentration (EC50) was 50 µM in [1] (setting [5]); “Not Active” in the assay with Raji (raji); “Not Active” with REH (reh); “Not Active” in the assay with Jurkat E6.1 (jurkat e6.1); > 7.57 µM in the assay with BJ; “Not Active” in assay [2] (nalm16). For the same compound, in the assay with 697 (697), the 50% effective concentration (EC50) result is recorded as “Not Active”. For the same compound, the cytotoxic concentration (CC50) in the assay with HT-29 is 1.13 µM; with PC-3 it was 2.76 µM; with MDA-MB-231 it was 3.08 µM.

As for `CC1=C(CC(=O)NCCN2CCCC2)c2cc(F)ccc2/C1=C\c1nc2ccccc2s1`, the concentration for a half-maximal effect (EC50) entry is “Not Active” in assay [1] (cpc300); 47 µM in the assay with Raji (setting [6]); 18 µM in the assay on REH (setting [4]); “Not Active” with Jurkat E6.1 (jurkat e6.1); > 7.57 µM in the assay on BJ; “Not Active” in assay [2] (nalm16). In addition, the EC50 result in the assay with 697 (697) is “Not Active”. In addition, the half-maximal cytotoxic concentration (CC50) in the assay with HT-29 was determined as 1.21 µM; with PC-3, 4.94 µM; with MDA-MB-231, 3.56 µM.

In the case of `CSc1ccc(/C=C2/C(C)=C(CC(=O)N3CCN(CCCN(C)C)CC3)c3cc(F)ccc32)cc1`, the EC50 entry was “Not Active” in assay [1] (cpc300); 76 µM in the assay with Raji (setting [6]); “Not Active” in the assay on REH (reh); “Not Active” in the assay on Jurkat E6.1 (jurkat e6.1); > 7.57 µM in the assay on BJ; “Not Active” in the assay on 697 (697). Besides, the CC50 came out at 1.69 µM in the assay on HT-29, 4.28 µM in the assay with PC-3 and 3.77 µM in the assay with MDA-MB-231.

As to `CCN(CC)CCCNC(=O)CC1=C(C)/C(=C/c2ccc(SC)cc2)c2ccc(F)cc21`, the EC50 result in assay [1] (cpc300) was “Not Active”; in the assay on Raji (setting [6]), 21 µM; with REH (reh) it was “Not Active”; in the assay with Jurkat E6.1 (jurkat e6.1) it was “Not Active”; in the assay on BJ it was > 7.57 µM; with 697 (697), “Not Active”. Besides, the CC50 was 1.53 µM in the assay with HT-29, 4.33 µM in the assay on PC-3 and 3.19 µM in the assay on MDA-MB-231.

`CC1=C(CC(=O)NCCCN(C)C)c2cc(F)ccc2/C1=C\c1nc2ccccc2s1`: the EC50 in assay [1] (setting [5]) was 65 µM; with Raji (raji), “Not Active”; in the assay with REH (reh) it was “Not Active”; with Jurkat E6.1 (jurkat e6.1) it was “Not Active”; in the assay on BJ, > 7.57 µM; in assay [2] (setting [3]) it was 0.35 µM. Besides, in the assay with 697 (697), the 50% effective concentration (EC50) entry is listed as “Not Active”. The CC50 in the assay with HT-29 was 1.05 µM; in the assay on PC-3, 3.25 µM; in the assay with MDA-MB-231, 1.93 µM.

For `CSc1ccc(/C=C2/C(C)=C(CC(=O)N3CCCN(C)CC3)c3cc(F)ccc32)cc1`, the concentration giving a half-maximal response (EC50) result in assay [1] (cpc300) was “Not Active”; in the assay on REH (reh), “Not Active”; in the assay with Jurkat E6.1 (jurkat e6.1), “Not Active”; with BJ it was > 7.57 µM; in assay [2] (setting [3]), 0.49 µM; with 697 (697), “Not Active”. In addition, the results for the CC50 with HT-29, in the assay with PC-3 and with MDA-MB-231 were 2.94 µM, 7.35 µM and 7.21 µM, respectively.

In the case of `CC1=C(CC(=O)N2CCN(CCCN(C)C)CC2)c2cc(F)ccc2/C1=C\c1nc2ccccc2s1`, the EC50 entry in assay [1] (cpc300) was “Not Active”; with Raji (raji) it was “Not Active”; in the assay with REH (reh), “Not Active”; in the assay on Jurkat E6.1 (jurkat e6.1) it was “Not Active”; with BJ it was > 7.57 µM; in assay [2] (setting [3]) it was 0.097 µM. For the same compound, the EC50 result with 697 (697) is recorded as “Not Active”. The CC50 with HT-29 came to 1.62 µM; with PC-3, 4.21 µM; in the assay with MDA-MB-231 it was 2.9 µM.

Turning to `COc1cc(/C=C2/C(C)=C(CC(=O)N(C)CCN(C)C(=O)[C@@H](N)C(C)C)c3cc(F)ccc32)cc(OC)c1OC`, the EC50 entry in assay [1] (cpc300) was “Not Active”; in the assay with Raji (raji), “Not Active”; in the assay on Jurkat E6.1 (jurkat e6.1), “Not Active”; in the assay on BJ it was > 7.57 µM; in assay [2] (nalm16), “Not Active”; in the assay on 697 (setting [7]), 0.96 µM. Also, the results for the cytotoxic concentration (CC50) with HT-29, with PC-3 and with MDA-MB-231 were 10.7 µM, 17.7 µM and 18.8 µM, respectively.
